ChEMBL document CHEMBL1152520

Key:
[1] = Inhibition of LPS-induced AP1 transcriptional activation expressed in mouse RAW264.7 cells assessed as AP1 activity at 10 uM treated after LPS challenge measured after 24 hrs by luciferase reporter gene assay relative to control
[2] = test system: RAW264.7; experiment: Inhibition of LPS-induced NF-kappaB transcriptional activation expressed in mouse RAW264.7 cells assessed as NF-kappaB activity at 10 uM treated after LPS challenge measured after 24 hrs by luciferase reporter gene assay relative to control; type: cell-based
Outline: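 RAW 264.7 cells, about 1 10^5 per well, were seeded 24 h before co-transfection (lipofectamine plus) with pAP-1-Luc or pNF-κB-Luc plus the pGL-hRluc internal control. At 48 h post-transfection, E. coli 0111:B4 LPS (100 ng/mL final) was added for 6 h. Compound in DMSO (10 µM final) was then added and cells were harvested 24 h later. Dual-luciferase readout: firefly/Renilla ratio expressed as multiples of the untreated control, mean SEM, n = 3. Paired Student's t-test.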

C[C@@]12CC[C@@H]3[C@@](CC[C@H]4[C@@]3(C)[C@@H](O)CC[C@@]4(C)C(=O)O)(C/C1=N\O)C2
Activity [1]: 3.52
luciferase ratio [2]: 0.13

CC1=CC[C@@H]2[C@](CC#N)(CC[C@H]3[C@@]2(C)CCC[C@@]3(C)C(=O)O)C1
Activity [1]: 2.22
luciferase ratio [2]: 0.18

C[C@@]12CC[C@@H]3[C@@](CC1=O)(C2)[C@@H](O)C[C@H]1[C@@]3(C)[C@@H](O)CC[C@@]1(C)C(=O)O
Activity [1]: 2.98
luciferase ratio [2]: 0.16

C[C@@]12CC[C@@H]3[C@@](C/C1=N\O)(C2)[C@@H](O)C[C@H]1[C@@]3(C)[C@@H](O)CC[C@@]1(C)C(=O)O
Activity [1]: 3.37
luciferase ratio [2]: 0.26

CC1=C[C@@]2(CC#N)CC[C@H]3[C@@](C)(CCC[C@@]3(C)C(=O)O)[C@@H]2CC1
Activity [1]: 2.85
luciferase ratio [2]: 0.22

C[C@@]12CC[C@H]3[C@]4(C)CCC[C@@](C)(C(=O)O)[C@H]4C[C@H](O)[C@]3(C/C1=N\O)C2
Activity [1]: 2.69
luciferase ratio [2]: 0.16

C[C@@]12CC[C@@H]3[C@@](CC[C@H]4[C@@]3(C)CCC[C@@]4(C)C(=O)O)(C/C1=N\O)C2
Activity [1]: 4.87
luciferase ratio [2]: 0.15

C[C@@]12CC[C@@H]3[C@@](CC[C@H]4[C@@]3(C)CCC[C@@]4(C)C(=O)O)(CC(=O)N1)C2
Activity [1]: 3.19
luciferase ratio [2]: 0.15

C[C@@]12CC[C@@H]3[C@@](CC[C@H]4[C@@]3(C)CCC[C@@]4(C)C(=O)O)(CC(=O)O1)C2
Activity [1]: 2.38
luciferase ratio [2]: 0.2
